From ChEMBL document CHEMBL5380855, “Acetyl-Click Screening Platform Identifies Small-Molecule Inhibitors of Histone Acetyltransferase 1 (HAT1)” (J Med Chem, 2023)
Activity calls are given as the source filed them. The rule behind the calls is not given here.

Key:
HAT1/Rbap46 = HAT1/Rbap46 (Homo sapiens, UniProt O14929+Q16576); assay: (§1) Inhibition of C-terminal FLAG tagged full length human HAT1/Rbap46 transfected in HEK293F cells using histone H4 peptide as substrate and 4-pentynoyl-CoA as cofactor preincubated for 10 mins followed by 4-pentynoyl-CoA addition and measured after 1 hr by amplex red dye based fluorescence analysis; type: cell-based
Chain of HAT1/Rbap46 (Q16576 whole entry): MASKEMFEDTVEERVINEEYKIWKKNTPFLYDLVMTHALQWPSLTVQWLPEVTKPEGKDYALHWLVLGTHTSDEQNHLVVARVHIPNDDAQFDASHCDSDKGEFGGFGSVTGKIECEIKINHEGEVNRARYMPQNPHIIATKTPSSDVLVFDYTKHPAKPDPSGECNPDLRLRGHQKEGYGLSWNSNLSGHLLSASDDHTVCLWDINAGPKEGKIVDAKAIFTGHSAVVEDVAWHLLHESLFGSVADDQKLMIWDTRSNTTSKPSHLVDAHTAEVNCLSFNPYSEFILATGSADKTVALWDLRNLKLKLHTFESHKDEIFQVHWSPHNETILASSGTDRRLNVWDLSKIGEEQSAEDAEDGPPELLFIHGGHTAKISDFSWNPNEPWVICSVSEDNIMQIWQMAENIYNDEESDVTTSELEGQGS
Chain of HAT1/Rbap46 (O14929 whole entry): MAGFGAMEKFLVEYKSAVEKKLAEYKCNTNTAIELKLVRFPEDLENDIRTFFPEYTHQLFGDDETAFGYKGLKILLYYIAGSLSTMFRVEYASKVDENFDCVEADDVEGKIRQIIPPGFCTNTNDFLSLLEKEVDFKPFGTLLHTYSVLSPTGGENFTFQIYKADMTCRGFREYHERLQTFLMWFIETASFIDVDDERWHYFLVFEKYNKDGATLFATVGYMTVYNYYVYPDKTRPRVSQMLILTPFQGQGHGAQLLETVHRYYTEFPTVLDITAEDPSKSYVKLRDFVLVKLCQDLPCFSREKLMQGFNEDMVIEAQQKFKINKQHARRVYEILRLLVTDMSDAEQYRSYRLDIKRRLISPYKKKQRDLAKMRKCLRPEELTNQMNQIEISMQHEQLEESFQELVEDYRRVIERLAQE

[1] = target: T1, HAT1/Rbap46 (Homo sapiens) (UniProt Q16576+O14929); assay: as §1, with “cofactor at 100 uM” for “cofactor”, “analysis relative to control” for “analysis”; type: cell-based; details: time 70.0 min
T1 sequence (O14929 2-419 partner limits assumed): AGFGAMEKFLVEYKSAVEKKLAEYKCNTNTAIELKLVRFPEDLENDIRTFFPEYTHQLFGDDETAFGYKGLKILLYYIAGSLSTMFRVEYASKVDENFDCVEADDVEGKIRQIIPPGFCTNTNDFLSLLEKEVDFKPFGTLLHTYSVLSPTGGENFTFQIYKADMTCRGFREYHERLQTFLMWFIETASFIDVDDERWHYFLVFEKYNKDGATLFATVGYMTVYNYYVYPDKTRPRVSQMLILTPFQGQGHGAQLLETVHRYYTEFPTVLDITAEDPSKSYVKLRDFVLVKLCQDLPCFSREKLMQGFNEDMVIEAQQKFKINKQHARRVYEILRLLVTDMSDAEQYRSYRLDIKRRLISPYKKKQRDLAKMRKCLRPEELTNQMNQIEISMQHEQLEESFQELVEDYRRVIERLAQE
T1 sequence (Q16576 2-425 limits assumed): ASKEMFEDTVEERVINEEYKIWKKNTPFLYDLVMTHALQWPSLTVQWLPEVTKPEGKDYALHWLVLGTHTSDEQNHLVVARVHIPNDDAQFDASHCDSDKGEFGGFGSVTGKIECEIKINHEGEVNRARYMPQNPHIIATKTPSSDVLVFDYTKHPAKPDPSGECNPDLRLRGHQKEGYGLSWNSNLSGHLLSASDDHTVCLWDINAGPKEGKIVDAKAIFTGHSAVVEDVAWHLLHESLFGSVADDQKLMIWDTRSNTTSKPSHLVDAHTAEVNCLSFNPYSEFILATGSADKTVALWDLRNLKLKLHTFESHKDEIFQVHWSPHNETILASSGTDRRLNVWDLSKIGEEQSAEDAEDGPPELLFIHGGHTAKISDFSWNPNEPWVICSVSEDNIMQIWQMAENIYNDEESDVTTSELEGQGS

HCC1806 [2] = assay: Cytotoxicity against human HCC1806 cells assessed as inhibition of cell growth incubated for 48 hrs by celltiter blue analysis; type: functional, cell-based
[3] = target: T1, HAT1/Rbap46 (Homo sapiens); assay: as §1, with “cofactor at 1 to 100 uM” for “cofactor”, “analysis relative to control” for “analysis”; type: cell-based; details: dose 1-100 µM, time 70.0 min
[4] = target: T1, HAT1/Rbap46 (Homo sapiens); assay: as §1, with “analysis relative to control” for “analysis”; type: cell-based; design: concentration or dose not given beside the values; details: time 70.0 min
A549 = assay: Antitumor activity against human A549 cells xenografted in NSG mouse assessed as reduction in tumor growth at 50 to 100 mg/kg, ip administered once for every 3 days starting from day 13 post tumor implantation by digital caliper method; type: functional, organism-based; details: dose 50-100 mg/kg
In short: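 A549 cells were implanted in both flanks of NSG mice and tumours were allowed to establish for 13 days. Vehicle or drug (50 or 100 mg/kg) was then injected i.p. once every third day.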

Mus musculus = assay: In vivo inhibition of HAT-1 in NSG mouse xenografted with human A549 cells assessed as reduction in Histone H4 lysine 12 acetylation in tumor administered as single ip injection and measured after 24 hrs by immunofluorescence analysis; type: functional, organism-based; details: dose 25-100 mg/kg
In short: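 A549 tumours were established in NSG mice and given one i.p. dose of vehicle or drug. Tumours were harvested 24 h later and sections immunostained for H4K12Ac. Median nuclear fluorescence was taken from all nuclei in 2 images per group; one-way ANOVA.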

[5] = Cmax in CD1 mouse at 100 mg/kg, ip measured after 1 hr by LC-MS/MS analysis; type: ADME, organism-based; design: dose 100 mg/kg, time 1 hrs, route ip; details: in vivo
In short: (§2)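 Mice received one intraperitoneal injection at 100 mg/kg. Plasma concentrations of the drug were followed over time, out to 72 h, and PK parameters were derived from the plasma concentration–time profile.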

[6] = Tmax in CD1 mouse at 100 mg/kg, ip measured after 15 to 4320 mins by LC-MS/MS analysis; type: ADME, organism-based; details: in vivo, time 15-4320 min; in short: as §2
Homo sapiens = species on record: Homo sapiens; assay: Inhibition of FAD-dependent oxidase (unknown origin)
[7] = Observed apparent volume of distribution during terminal phase in CD1 mouse at 100 mg/kg, ip measured after 15 to 4320 mins by LC-MS/MS analysis; type: ADME, organism-based; details: in vivo, time 15-4320 min, read-out: Vz/F; in short: as §2
[8] = Toxicity in mouse assessed as signs of distress at 500 mg/kg, ip administered as single dose; type: organism-based; details: in vivo
[9] = Toxicity in mouse assessed as drug tolerance up to 250 mg/kg, ip administered as single dose; type: organism-based; details: in vivo
[10] = AUClast in CD1 mouse at 100 mg/kg, ip measured after 15 to 4320 mins by LC-MS/MS analysis; type: ADME, organism-based; design: time lower 15 min, dose 100 mg/kg, time upper 4320 min, route ip; details: in vivo; in short: as §2
[11] = Terminal elimination half life in CD1 mouse at 100 mg/kg, ip measured after 15 to 4320 mins by LC-MS/MS analysis; type: ADME, organism-based; details: in vivo, time 15-4320 min, read-out: LambdaZ; in short: as §2
[12] = target: Histone acetyltransferase KAT6B (Homo sapiens, UniProt Q8WYB5); assay: Inhibition of human MYST4 incubated for 20 mins followed by 3H-Acetyl CoA addition and measured after 30 mins
Chain of Histone acetyltransferase KAT6B (Q8WYB5 whole entry): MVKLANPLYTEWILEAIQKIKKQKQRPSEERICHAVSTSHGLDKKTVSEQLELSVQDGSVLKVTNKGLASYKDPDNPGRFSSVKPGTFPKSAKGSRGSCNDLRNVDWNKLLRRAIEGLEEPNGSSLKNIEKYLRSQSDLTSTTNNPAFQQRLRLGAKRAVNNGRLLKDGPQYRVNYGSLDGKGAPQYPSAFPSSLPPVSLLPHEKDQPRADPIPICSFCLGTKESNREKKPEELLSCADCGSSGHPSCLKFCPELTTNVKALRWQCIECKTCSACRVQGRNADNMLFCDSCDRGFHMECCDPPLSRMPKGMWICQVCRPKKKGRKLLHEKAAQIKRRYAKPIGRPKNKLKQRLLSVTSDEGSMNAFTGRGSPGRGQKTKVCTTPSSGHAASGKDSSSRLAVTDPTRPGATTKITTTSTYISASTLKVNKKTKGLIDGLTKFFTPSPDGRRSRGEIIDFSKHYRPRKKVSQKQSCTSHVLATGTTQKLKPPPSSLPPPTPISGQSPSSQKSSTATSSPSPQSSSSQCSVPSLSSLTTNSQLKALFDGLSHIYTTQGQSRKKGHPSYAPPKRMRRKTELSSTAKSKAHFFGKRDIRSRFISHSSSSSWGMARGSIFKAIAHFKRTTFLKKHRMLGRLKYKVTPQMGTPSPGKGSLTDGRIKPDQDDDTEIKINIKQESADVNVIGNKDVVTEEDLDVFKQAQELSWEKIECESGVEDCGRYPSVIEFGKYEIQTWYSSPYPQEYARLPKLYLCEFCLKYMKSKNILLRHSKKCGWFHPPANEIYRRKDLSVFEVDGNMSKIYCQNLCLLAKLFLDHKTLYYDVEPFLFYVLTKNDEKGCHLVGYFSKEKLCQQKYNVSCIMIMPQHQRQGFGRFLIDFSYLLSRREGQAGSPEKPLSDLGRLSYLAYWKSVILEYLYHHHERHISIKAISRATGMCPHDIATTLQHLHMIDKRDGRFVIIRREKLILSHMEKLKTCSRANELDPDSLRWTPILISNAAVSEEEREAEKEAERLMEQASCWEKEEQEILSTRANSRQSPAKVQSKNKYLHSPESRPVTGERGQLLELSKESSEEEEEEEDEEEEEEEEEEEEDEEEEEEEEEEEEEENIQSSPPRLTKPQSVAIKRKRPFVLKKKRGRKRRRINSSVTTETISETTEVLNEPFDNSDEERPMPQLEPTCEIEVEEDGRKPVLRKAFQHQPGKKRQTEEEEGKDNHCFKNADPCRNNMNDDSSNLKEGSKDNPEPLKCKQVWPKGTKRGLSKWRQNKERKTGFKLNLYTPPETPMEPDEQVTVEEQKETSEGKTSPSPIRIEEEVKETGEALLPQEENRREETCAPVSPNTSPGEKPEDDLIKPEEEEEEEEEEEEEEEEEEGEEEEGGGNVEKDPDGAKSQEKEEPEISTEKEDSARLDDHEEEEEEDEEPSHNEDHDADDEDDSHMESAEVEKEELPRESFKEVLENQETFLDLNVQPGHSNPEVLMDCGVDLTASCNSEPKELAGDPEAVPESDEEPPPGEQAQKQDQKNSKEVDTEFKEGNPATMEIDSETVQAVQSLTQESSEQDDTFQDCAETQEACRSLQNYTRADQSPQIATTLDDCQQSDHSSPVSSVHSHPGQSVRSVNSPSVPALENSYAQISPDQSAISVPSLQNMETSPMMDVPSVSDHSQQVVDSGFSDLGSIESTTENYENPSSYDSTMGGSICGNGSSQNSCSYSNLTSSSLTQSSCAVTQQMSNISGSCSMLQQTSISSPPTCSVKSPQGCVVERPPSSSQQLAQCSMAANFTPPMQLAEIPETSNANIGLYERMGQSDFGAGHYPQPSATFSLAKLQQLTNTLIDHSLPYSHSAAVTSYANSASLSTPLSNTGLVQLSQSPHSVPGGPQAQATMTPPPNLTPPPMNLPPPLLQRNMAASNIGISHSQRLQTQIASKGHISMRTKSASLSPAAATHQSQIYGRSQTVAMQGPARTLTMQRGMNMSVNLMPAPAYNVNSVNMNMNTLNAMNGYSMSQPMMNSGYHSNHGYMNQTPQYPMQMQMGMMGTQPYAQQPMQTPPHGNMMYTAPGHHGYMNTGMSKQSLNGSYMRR

[13] = Cmax in CD1 mouse at 100 mg/kg, ip measured after 72 hrs by LC-MS/MS analysis; type: ADME, organism-based; design: time 72 hrs, dose 100 mg/kg, route ip; details: in vivo; in short: as §2
[14] = target: Histone acetyltransferase KAT5 (Homo sapiens, UniProt Q92993); assay: Inhibition of human KAT5 incubated for 20 mins followed by 3H-Acetyl CoA addition and measured after 30 mins
Chain of Histone acetyltransferase KAT5 (Q92993 whole entry): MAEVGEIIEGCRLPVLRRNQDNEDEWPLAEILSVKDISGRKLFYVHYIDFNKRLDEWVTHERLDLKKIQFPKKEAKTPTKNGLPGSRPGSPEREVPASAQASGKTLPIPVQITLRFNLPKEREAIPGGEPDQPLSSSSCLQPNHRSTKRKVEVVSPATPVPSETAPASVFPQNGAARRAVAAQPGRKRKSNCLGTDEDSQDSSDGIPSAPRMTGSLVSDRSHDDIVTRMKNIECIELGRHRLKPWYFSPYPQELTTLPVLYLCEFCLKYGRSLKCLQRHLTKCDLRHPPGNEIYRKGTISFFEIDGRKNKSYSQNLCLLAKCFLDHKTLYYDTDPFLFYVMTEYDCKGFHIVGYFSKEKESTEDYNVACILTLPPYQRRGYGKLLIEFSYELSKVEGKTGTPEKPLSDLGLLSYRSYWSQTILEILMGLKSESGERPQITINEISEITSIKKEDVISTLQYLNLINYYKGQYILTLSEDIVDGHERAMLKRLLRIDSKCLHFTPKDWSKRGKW

[15] = Observed clearance in CD1 mouse at 100 mg/kg, ip measured after 15 to 4320 mins by LC-MS/MS analysis; type: ADME, organism-based; details: in vivo, time 15-4320 min; in short: as §2
HCC1806 [16] = assay: Cytotoxicity against human HCC1806 cells assessed as inhibition of cell growth by resazurin dye based fluorescence analysis; type: functional
In short: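 HCC1806 cells were treated across a range of doses. Growth was read by resazurin reduction to resorufin, with fluorescence at 590 nm.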

[17] = target: Histone acetyltransferase KAT2B (Homo sapiens) (UniProt Q92831); assay: Inhibition of human pCAF at 100 uM incubated for 20 mins followed by 3H-Acetyl CoA addition and measured after 30 mins; details: time 50.0 min
[18] = target: Histone acetyltransferase KAT2A (Homo sapiens) (UniProt Q92830); assay: Inhibition of human GCN5 at 100 uM incubated for 20 mins followed by 3H-Acetyl CoA addition and measured after 30 mins; details: time 50.0 min
[19] = target: T1, HAT1/Rbap46 (Homo sapiens); assay: as §1, with “cofactor at 10 uM” for “cofactor”, “to 4 hrs” for “hr”; type: cell-based; details: time 70-250 min

## CCCC(=O)OC[C@@H](OC(=O)CCC)[C@@H](OC(=O)CCC)[C@H](Cn1c2nc(=O)[nH]c(=O)c-2nc2cc(C)c(C)cc21)OC(=O)CCC
HAT1/Rbap46
  IC50: 17 µM

## CCc1cc2c(cc1Cl)nc1c(=O)[nH]c(=O)nc-1n2CCOCC1CCNCC1
[1]
  inhibition: 60%

## Cc1cc2nc3c(=O)[nH]c(=O)nc-3n(C[C@H](O)[C@H](O)[C@H](O)CO)c2cc1N(C)C
HCC1806 [2]
  inhibition: Active
[1]
  inhibition: 7%

## CCc1cc2c(cc1Cl)nc1c(=O)[nH]c(=O)nc-1n2CCCc1ccc(Br)cc1
[1]
  inhibition: 9%

## CCc1cc2c(cc1Cl)nc1c(=O)[nH]c(=O)nc-1n2CCCOc1ccc(C#N)cc1
[1]
  inhibition: 25%

## CCc1cc2c(cc1Cl)nc1c(=O)[nH]c(=O)nc-1n2CCOc1ccc(Br)cc1
[1]
  inhibition: 8%

## CCc1cc2c(cc1Cl)nc1c(=O)[nH]c(=O)nc-1n2CCOc1cc(F)cc(F)c1
[1]
  inhibition: -1%

## Cc1cc2nc3c(=O)[nH]c(=O)nc-3n(C[C@H](O)[C@H](O)[C@H](O)COP(=O)(O)O)c2cc1C
[3]
  inhibition: inactive

## O=C1CN2Cc3c(ccc(Cl)c3Cl)N=C2N1
[1]
  inhibition: -5%

## CCc1cc2c(cc1Cl)nc1c(=O)[nH]c(=O)nc-1n2C[C@H](O)[C@H](O)[C@H](O)CO
[1]
  inhibition: 40%
[4]
  inhibition: 59%

## CCc1cc2c(cc1Cl)nc1c(=O)[nH]c(=O)nc-1n2CCOC(C)=O
[1]
  inhibition: 49%

## CCC(=O)Nc1cc2[nH]c3nc(=O)n(Cc4ccccc4)c(=O)c-3nc2cc1C
[4]
  inhibition: 28%

## Cc1cc2nc3[nH]c(=O)[nH]c(=O)c3nc2cc1C
[3]
  inhibition: inactive
[1]
  inhibition: 7%

## CCc1cc2c(cc1Cl)nc1c(=O)[nH]c(=O)nc-1n2CC(C)(C)C
[1]
  inhibition: 62%

## CCc1cc2c(cc1Cl)nc1c(=O)[nH]c(=O)nc-1n2CCOCc1cccc(F)c1
[1]
  inhibition: 24%

## CCc1cc2c(cc1Cl)nc1c(=O)[nH]c(=O)nc-1n2CCOc1ccc(F)cc1
[1]
  inhibition: 1%

## CC(=O)OCCn1c2nc(=O)[nH]c(=O)c-2nc2cc(C)c(C)cc21
[4]
  inhibition: 51%

## CCc1cc2c(cc1Cl)nc1c(=O)[nH]c(=O)nc-1n2CCOc1ccc(C)cc1
[1]
  inhibition: 20%

## CCc1cc2c(cc1Cl)nc1c(=O)[nH]c(=O)nc-1n2CCCOc1ccc(-c2ccccc2)cc1
[1]
  inhibition: 8%

## CC(=O)Nc1cc2[nH]c3nc(=O)n(Cc4ccccc4)c(=O)c-3nc2cc1C
[4]
  inhibition: 32%

## O=c1nc2n(CCN(CO)CO)c3cc(Cl)c(Cl)cc3nc-2c(=O)[nH]1
[1]
  inhibition: 17%
[4]
  inhibition: 37%

## CC(=O)Nc1cc2[nH]c3nc(=O)n(CC4CCCCC4)c(=O)c-3nc2cc1C
[4]
  inhibition: 25%

## CCc1cc2c(cc1Cl)nc1c(=O)[nH]c(=O)nc-1n2CCOCc1cccc(C(F)(F)F)c1
[1]
  inhibition: 23%

## COC1=C(N)C(=O)c2nc(-c3nc(C(=O)O)c(C)c(-c4ccc(OC)c(OC)c4O)c3N)ccc2C1=O
[4]
  inhibition: 66.3%

## CCc1cc2c(cc1Cl)nc1c(=O)[nH]c(=O)nc-1n2CCOCC1CCCC1
[1]
  inhibition: 47%

## CCc1cc2nc3c(=O)[nH]c(=O)nc-3n(C[C@H](O)[C@H](O)[C@H](O)CO)c2cc1Cl
[1]
  inhibition: 61%
[4]
  inhibition: 64%

## O=c1nc2n(CC(O)C(O)C(O)C(O)CO)c3cc(Cl)c(Cl)cc3nc-2c(=O)[nH]1 (stereo not given)
[1]
  inhibition: 31%
[4]
  inhibition: 46%
HAT1/Rbap46
  IC50: 62.6 µM

## CCc1cc2c(cc1Cl)nc1c(=O)[nH]c(=O)nc-1n2CCOCc1ccc(-c2ccccc2)cc1
[1]
  inhibition: 17%

## CCc1cc2c(cc1Cl)nc1c(=O)[nH]c(=O)nc-1n2CCOCc1ccccc1
[1]
  inhibition: 49%

## CCc1cc2c(cc1Cl)nc1c(=O)[nH]c(=O)nc-1n2CCCOc1cccc(C(F)(F)F)c1
[1]
  inhibition: 19%

## CCc1cc2c(cc1Cl)nc1c(=O)[nH]c(=O)nc-1n2CCOCC(C)C
A549
  Activity: Active
Mus musculus
  inhibition: Dose-Dependent Effect
[5]
  Cmax: 70.1 µM
[6]
  Tmax: 1 h
Homo sapiens
  inhibition: inactive
[7]
  Vd/F: 13.6 L/kg
[8]
  Activity: Toxic
[9]
  Activity: Non-Toxic
[10]
  AUC(0-t): 641 µM·h
[11]
  half-life: 25.4 h
[12]
  IC50: > 100 µM
[13]
  Cmax: 2.05 µM
[14]
  IC50: > 100 µM
[15]
  CL/F: 6.2 mL/min/kg
HCC1806 [16]
  EC50: 10.4 µM
[17]
  inhibition: inactive
[18]
  inhibition: inactive

## CCc1cc2c(cc1Cl)nc1c(=O)[nH]c(=O)nc-1n2CCOc1ccccn1
[1]
  inhibition: 55%

## CCc1cc2c(cc1Cl)nc1c(=O)[nH]c(=O)nc-1n2CCOCc1cccc(Br)c1
[1]
  inhibition: 17%

## Cc1cc2cc3c(=O)[nH]c(=O)cc-3n(CC(O)C(O)C(O)CO)c2cc1C (stereo not given)
[4]
  inhibition: 66.4%

## O=C(O)Cc1ccc(/N=N/c2c(O)c(C(=O)O)cc3ccccc23)cc1
[4]
  inhibition: 72.2%

## NC(=S)c1cn([C@@H]2O[C@H](CO)[C@@H](O)[C@H]2O)c2ncnc(N)c12
[4]
  inhibition: 72.2%

## CCc1cc2c(cc1Cl)nc1c(=O)[nH]c(=O)nc-1n2CCOc1cccc(C(F)(F)F)c1
[1]
  inhibition: 11%

## CCc1cc2c(cc1Cl)nc1c(=O)[nH]c(=O)nc-1n2CCCc1cc(F)cc(F)c1
[1]
  inhibition: 15%

## CCc1cc2c(cc1Cl)nc1c(=O)[nH]c(=O)nc-1n2CCOCc1ccc(C#N)cc1
[1]
  inhibition: 26%

## Oc1ccccc1C1=NC2c3ccccc3-c3ccccc3C2N1 (stereo not given)
[4]
  inhibition: 69%

## CCc1cc2c(cc1Cl)nc1c(=O)[nH]c(=O)nc-1n2CCOCC(C)(C)C
[1]
  inhibition: 40%

## CCc1cc2c(cc1Cl)nc1c(=O)[nH]c(=O)nc-1n2CCOc1ccc(-c2ccccc2)cc1
[1]
  inhibition: 13%

## CCc1cc2c(cc1Cl)nc1c(=O)[nH]c(=O)nc-1n2CCOc1cccc(F)c1
[1]
  inhibition: 17%

## CC(=O)N[C@@H](CCCCNC(=O)SCCNC(=O)CCNC(=O)[C@H](O)C(C)(C)COP(=O)(O)OP(=O)(O)OC[C@H]1O[C@@H](n2cnc3c(N)ncnc32)[C@H](O)[C@@H]1OP(=O)(O)O)C(N)=O
[19]
  inhibition: inactive

## CCc1cc2c(cc1Cl)nc1c(=O)[nH]c(=O)nc-1n2CCOCC1CCN(C(=O)OC(C)(C)C)CC1
[1]
  inhibition: 50%

## CCc1cc2c(cc1Cl)nc1c(=O)[nH]c(=O)nc-1n2CCO
[1]
  inhibition: 54%

## CCc1cc2c(cc1Cl)nc1c(=O)[nH]c(=O)nc-1n2CCCOc1ccc(C)cc1
[1]
  inhibition: 12%
